Assay results as given in ChEMBL document CHEMBL1926589, “2-Anilinonicotinyl linked 2-aminobenzothiazoles and [1,2,4]triazolo[1,5-b] [1,2,4]benzothiadiazine conjugates as potential mitochondrial apoptotic inducers” (Bioorg Med Chem, 2011).
Calls of active or inactive are those of the source. The rule behind the calls is not given here.

Assays:
IMR-32 = assay: Growth inhibition of human IMR32 cells at 10 uM by sulforhodamine B assay; type: functional; details: read-out: GI
Summary of the method: (§1)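 Single-dose 10 µM screen by sulforhodamine B assay, reported as percent inhibition of cell proliferation. Cells grown in medium with 10% heat-inactivated FBS at 37 °C, 5% CO2, and treated at about 70% confluence or in log phase. Compounds dissolved in DMSO; controls received vehicle (<0.5% v/v).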

SK-N-SH = assay: Growth inhibition of human SK-N-SH cells at 10 uM by sulforhodamine B assay; type: functional; details: read-out: GI; summary of the method: as §1
SiHa [1] = assay: Growth inhibition of human SiHa cells at 10 uM by sulforhodamine B assay; type: functional; details: read-out: GI; summary of the method: as §1
SW-620 = assay: Growth inhibition of human SW620 cells at 10 uM by sulforhodamine B assay; type: functional; details: read-out: GI; summary of the method: as §1
HCT-15 = assay: Growth inhibition of human HCT15 cells at 10 uM by sulforhodamine B assay; type: functional; details: read-out: GI; summary of the method: as §1
[2] = Growth inhibition of human 502713 cells at 10 uM by sulforhodamine B assay; type: functional; details: read-out: GI; summary of the method: as §1
DU-145 = assay: Growth inhibition of human DU145 cells at 10 uM by sulforhodamine B assay; type: functional; details: read-out: GI; summary of the method: as §1
A549 = assay: Growth inhibition of human A549 cells at 10 uM by sulforhodamine B assay; type: functional; details: read-out: GI; summary of the method: as §1
HEp-2 = assay: Growth inhibition of human Hep2 cells at 10 uM by sulforhodamine B assay; type: functional; details: read-out: GI; summary of the method: as §1
OVCAR-5 = assay: Growth inhibition of human OVCAR5 cells at 10 uM by sulforhodamine B assay; type: functional; details: read-out: GI; summary of the method: as §1
HL-60 [3] = assay: Growth inhibition of human HL60 cells after 48 hrs by MTT assay; type: functional, cell-based; details: HL-60, 48 h
SiHa [4] = assay: Growth inhibition of human SiHa cells after 48 hrs by MTT assay; type: functional, cell-based
CV-1 = assay: Growth inhibition of african green monkey CV1 cells after 48 hrs by MTT assay; type: cell-based; details: Chlorocebus aethiops, CV-1, 48 h
[5] = Therapeutic ratio of IC50 for african green monkey CV1 cells to IC50 for human HL60 cells; type: ADME, cell-based, HL-60; details: CV1 cells and HL60 cells, read-out: Ratio IC50
HL-60 [6] = assay: Induction of apoptosis in human HL60 cells assessed as early apoptotic cells at 1 uM after 24 hrs using Annexin V-FITC and propidium iodide staining by flow cytometry relative to control; type: functional
Summary of the method: (§2)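 HL-60 cells (1 x 10^5 per 1.5 mL) treated 24 h, washed twice in PBS and stained in binding buffer with annexin V-FITC and PI. Flow cytometry with FITC in FL-1 (530 nm) and PI in FL-2 (585 nm), using quadrant statistics: lower right taken as apoptotic, upper right as post-apoptotic necrotic. Representative of three independent experiments.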

HL-60 [7] = assay: Induction of apoptosis in human HL60 cells assessed as non-viable necrotic cells at 1 uM after 24 hrs using Annexin V-FITC and propidium iodide staining by flow cytometry relative to control; type: functional; summary of the method: as §2
HL-60 [8] = assay: Induction of apoptosis in human HL60 cells assessed as late apoptotic cells at 1 uM after 24 hrs using Annexin V-FITC and propidium iodide staining by flow cytometry relative to control; type: functional; summary of the method: as §2
HL-60 [9] = assay: Induction of apoptosis in human HL60 cells assessed as caspase3 activation using DEVD-AFC as substrate at 1 uM after 24 hrs by fluorimetry relative to control; type: functional
Summary of the method: (§3)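 HL-60 cells (2 x 10^6) treated 24 h, washed and lysed. Caspase-3, -8 and -9 activities in lysates measured fluorometrically with a commercial caspase fluorescent assay kit. Two independent experiments, each in duplicate.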

HL-60 [10] = assay: Induction of apoptosis in human HL60 cells assessed as caspase8 activation using IETD-AFC as substrate at 1 uM after 24 hrs by fluorimetry relative to control; type: functional; summary of the method: as §3
HL-60 [11] = assay: Induction of apoptosis in human HL60 cells assessed as caspase9 activation using LEHD-AMC as substrate at 1 uM after 24 hrs by fluorimetry relative to control; type: functional; summary of the method: as §3
HL-60 [12] = assay: Induction of apoptosis in human HL60 cells assessed as DNA ladder formation at 1 uM after 24 hrs by agarose gel electrophoresis; type: functional, cell-based
Summary of the method: (§4)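 Cells treated 24 h, then 2 x 10^6 cells lysed (Triton X-100 buffer, pH 8.0) with RNase at 37 °C for 90 min and proteinase-K at 50 °C for 1 h. DNA phenol/chloroform-extracted and ethanol-precipitated, then run on 1.8% agarose at 50 V for 1.5 h in TAE. Ladders viewed under UV.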

HL-60 [13] = assay: Induction of apoptosis in human HL60 cells assessed as DNA ladder formation at 10 uM after 24 hrs by agarose gel electrophoresis; type: functional, cell-based; summary of the method: as §4
SiHa [14] = assay: Induction of apoptosis in human SiHa cells assessed as DNA ladder formation at 10 uM after 24 hrs by agarose gel electrophoresis; type: functional, cell-based; summary of the method: as §4
HeLa = assay: Induction of apoptosis in human HeLa cells assessed as DNA ladder formation at 10 uM after 24 hrs by agarose gel electrophoresis; type: functional, cell-based; summary of the method: as §4
HL-60 [15] = assay: Cell cycle arrest in human HL60 cells assessed as accumulation at sub-G0 phase measuring DNA damage at 1 uM after 24 hrs using propidium iodide staining by flow cytometry (reference value: 1%); type: functional
Summary of the method: (§5)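 HL-60 cells (1 x 10^5 per 1.5 mL) treated 24 h, then fixed in 70% cold ethanol at −20 °C overnight. RNase digestion (400 µg/ml) at 37 °C for 45 min, then propidium iodide (10 µg/ml) for 30 min. Flow cytometry on 10,000 events, FL2-A vs FL2-W, with doublet discrimination. Sub-G0 (hypodiploid) peak taken as apoptotic cells. Mean ± SD of three independent experiments.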

HL-60 [16] = assay: Cell cycle arrest in human HL60 cells assessed as accumulation at G1 phase at 1 uM after 24 hrs using propidium iodide staining by flow cytometry; type: functional, cell-based; summary of the method: as §5
HL-60 [17] = assay: Cell cycle arrest in human HL60 cells assessed as accumulation at S phase at 1 uM after 24 hrs using propidium iodide staining by flow cytometry; type: functional, cell-based; summary of the method: as §5
HL-60 [18] = assay: Cell cycle arrest in human HL60 cells assessed as accumulation at G2/M phase at 1 uM after 24 hrs using propidium iodide staining by flow cytometry; type: functional, cell-based; summary of the method: as §5
HL-60 [19] = assay: Induction of apoptosis in human HL60 cells assessed as increase of reactive oxygen species level at 1 uM after 24 hrs using DCFH-DA fluorescent dye based flow cytometric analysis relative to control; type: functional
Summary of the method: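 HL-60 cells (1 x 10^5 per 1.5 mL) treated 24 h, then loaded with 10 µM H2DCFDA for 30 min at 37 °C. Washed twice in PBS and read in FL-1 (530 nm). Percentage of DCF-positive cells determined; mean ± SD of three experiments.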

HL-60 [20] = assay: Induction of NO production in human HL60 cells at 1 uM after 24 hrs using DAF-2DA fluorescent dye based flow cytometric analysis; type: functional, cell-based
Summary of the method: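 HL-60 cells (1 x 10^5 per 1.5 mL) preloaded 30 min with 10 µM DAF-2-DA before treatment. After 24 h exposure, cells were washed and read by flow cytometry in FL-1 as NO-positive population. Mean ± SD of three independent experiments.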

HL-60 [21] = assay: Induction of apoptosis in human HL60 cells assessed as decrease in mitochondrial membrane potential at 1 uM after 24 hrs using rhodamine 123 staining by flow cytometry; type: functional
Summary of the method: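 HL-60 cells (1 x 10^5 per 1.5 mL) treated 24 h, then stained with rhodamine-123 (5 µg/mL final) for 1 h. Washed, and propidium iodide (5 µg/mL) added just before reading. FL-1 fluorescence from 10,000 events; percentage of low Rh-123 cells taken as loss of membrane potential. Mean ± SD, n=3.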

HL-60 [22] = assay: Inhibition of NF-kappaB expression in human HL60 cells at 1 uM after 24 hrs by Western blotting; type: functional, cell-based
Summary of the method: (§6)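 HL-60 cells treated 24 h and lysed in RIPA buffer on ice; protein measured by Bradford against a BSA standard. 50 µg resolved by SDS-PAGE and transferred to PVDF, blocked in 5% milk/TBST, then primary antibodies 1:1000 for 2 h and HRP secondary 1:1000 for 1 h. ECL detection with β-actin as loading control; bands quantified by densitometry.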

HL-60 [23] = assay: Inhibition of survivin expression in human HL60 cells at 1 uM after 24 hrs by Western blotting; type: functional, cell-based; summary of the method: as §6
HL-60 [24] = assay: Induction of apoptosis in human HL60 cells assessed as PARP cleavage at 1 uM after 24 hrs by Western blotting; type: functional, cell-based; summary of the method: as §6
HL-60 [25] = assay: Inhibition of HSP-90 expression in human HL60 cells at 1 uM after 24 hrs by Western blotting; type: functional, cell-based; summary of the method: as §6
HL-60 [26] = assay: Inhibition of Bcl-2 expression in human HL60 cells at 1 uM after 24 hrs by Western blotting; type: functional, cell-based; summary of the method: as §6

`O=C(Nc1nc2ccc([N+](=O)[O-])cc2s1)c1cccnc1Nc1ccc(F)cc1` gave an inhibition of growth at 10 µM (IMR-32) of 33%, an inhibition of growth at 10 µM (SK-N-SH) of 63% and an inhibition of growth at 10 µM (SiHa [1]) of 23%. The inhibition of growth at 10 µM (SW-620) was 67%, the inhibition of growth at 10 µM (HCT-15) was 55% and the inhibition of growth at 10 µM [2] was 66%. For the same molecule, the inhibition of growth at 10 µM (DU-145) was 51%, the inhibition of growth at 10 µM (A549) was 18% and the inhibition of growth at 10 µM (HEp-2) was 52%. For the same molecule, the inhibition of growth at 10 µM (OVCAR-5) was 53%, the IC50 (HL-60 [3]) was 300 nM and the IC50 (SiHa [4]) was 7 µM. For the same molecule, the IC50 (CV-1) was 15 µM, the selectivity ratio [5] was 50 and the Activity (HL-60 [6]) was 9%. The Activity (HL-60 [7]) was 45%, the Activity (HL-60 [8]) was 5% and the Activity (HL-60 [9]) was “inactive”. The Activity (HL-60 [10]) was “inactive”, the Activity (HL-60 [11]) was “inactive” and the Activity (HL-60 [12]) was “Active”. For the same molecule, the Activity (HL-60 [13]) was “Active”, the Activity (SiHa [14]) was “inactive” and the Activity (HeLa) was “inactive”. The Activity (HL-60 [15]) was 60%, the Activity (HL-60 [16]) was “inactive” and the Activity (HL-60 [17]) was “inactive”. The Activity (HL-60 [18]) was “inactive”, the Activity (HL-60 [19]) was 16% and the Activity (HL-60 [20]) was “inactive”. For the same molecule, the Activity (HL-60 [21]) was “Active”, the inhibition (HL-60 [22]) was “inactive” and the inhibition (HL-60 [23]) was “Active”. The Activity (HL-60 [24]) was “Active”, the inhibition (HL-60 [25]) was “Active” and the inhibition (HL-60 [26]) was “inactive”.
